Screening data from PubChem BioAssay.
PAD4 FP inh: inhibitors of human PAD4; Q9UM07; 330,000 tested, 0.41% active; recombinant PAD4, RCA probe fluorescence polarization; AID 485272; inhibition, % at 6.36 µM;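 active = percent inhibition above a cutoff equal to the mean of all tested compounds plus 3 SD, cut at about 15% in these data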
TDP2 absorb: TDP2 (human) inhibition, absorbance primary screen. inhibition, % at 12.8 µM. O95551. recombinant TDP2, T5PNP hydrolysis, p-nitrophenol absorbance 415 nm. 370,000 tested, 0.34% active;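 active = inhibition above the mean of all tested compounds plus 3 SD, set per campaign, cut at about 25% in these data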
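test system = human TDP2 enzyme | input = TDP2 enzyme at 120 nM final | medium = 50 mM Tris-HCl pH 7.5 with Mg2+, KCl, DTT, BSA | also added = T5PNP substrate, 5 mM | times = 2 h at 37 °C | technique = epi absorbance | benchmarks = high control without enzyme, low control DMSO plus TDP2 | replication = each compound tested once, singlicate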
Apaf1 inhib: human Apaf-1 inhibition | reconstituted apoptosome caspase-3 activity, DEVD-Rh110 fluorescence | inhibition, % at 20 µM | 330,000 tested, 0.71% active | AID 489030; active = inhibition of at least 40% at 20 µM
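Material: biochemical Apaf-1 apoptosome reconstitution. Medium: Hepes buffer, pH 7.5. Also added: cytochrome c activation, bis-DEVD rhodamine 110 substrate. Timing: 30 min compound preincubation, 50 min activation, room temperature. Measured by: rhodamine 110 fluorescence at Ex 480/Em 540 nm.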
PRMT1 FP inh: inhibitors of human PRMT1 | inhibition, % at 2.79 µM | Q99873 | 370,000 tested, 1.3% active | recombinant PRMT1, activity-based probe fluorescence polarization | AID 652257;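 active = inhibition above about 21% made by adding two undisclosed values, limit read from the data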
GSTO1 counter: GSTO1 inhibition, counter-screen for RBBP9 inhibitors. P78417. recombinant GSTO1, activity-based probe fluorescence polarization. inhibition, % at 5.96 µM. 300,000 tested, 1.1% active. AID 1974;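 active = inhibition above the campaign mean inhibition plus 3 SD, cut at about 35% in these data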
GSTO1 inh conf: GSTO1 (human) inhibition, confirmation. shares compounds with GSTO1 counter. recombinant GSTO1, probe fluorescence polarization. inhibition, % at 5.96 µM. 2,400 tested, 54% active. AID 2176;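 active = inhibition above the primary screen's cutoff, its mean inhibition plus 3 SD, cut at about 35% in these data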;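 note: loss of polarization as inhibitors block binding of rhodamine sulfonate ester activity probe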
GSTO1 ABPP inh: GSTO1 (human) inhibition by gel ABPP; shares compounds with GSTO1 counter; recombinant GSTO1, gel ABPP SE-Rh probe fluorescence; inhibition, % at 1 µM; 130 tested, 30% active; AID 463110;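 active = inhibition of the enzyme GSTO1 above about 75%, limit read from the data; inactive = inhibition below that limit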
Of the large screens only hits and unclear results are named; the others gave an inactive call (follow-up assays come after a bar, where shown). A selection: hits, their analogues and other compounds. The true share with any hit is near 2.6%.

O=C1CCCC2=C1C(c1ccco1)Nc1ccc3ccccc3c12 (stereo unspecified)	PRMT1 FP inh 44, GSTO1 counter 38 | GSTO1 inh conf inactive
CCN(CC)c1ccc2c(-c3ccc(S(=O)(=O)O)cc3S(=O)(=O)[O-])c3ccc(=[N+](CC)CC)cc-3oc2c1	GSTO1 counter 198 (no result: PAD4 FP inh, TDP2 absorb, PRMT1 FP inh) | GSTO1 inh conf active
Cc1cc(O)c(C(C)C)cc1N=Cc1ccccc1O	GSTO1 counter 53.8 | GSTO1 inh conf inactive
O=C(OC1CCc2ccccc2C1=O)c1ccccc1O (stereo unspecified)	GSTO1 counter 54 | GSTO1 inh conf 48
Cc1cc(C)c(NC(=O)CSc2nc3ncc(Br)cc3[nH]2)c(C)c1	none
CCN(CCCNS(=O)(=O)c1ccc2c(c1)oc(=O)n2C)c1cccc(C)c1	GSTO1 counter 38 | GSTO1 inh conf 36
Cc1ccc[n+](C2=C([O-])c3ccccc3C(=O)C2=O)c1	none (no result: PAD4 FP inh, Apaf1 inhib, GSTO1 counter)
COc1ccc(C(C[N+](=O)[O-])c2c(-c3ccccc3)cc3ccccn23)cc1OC (stereo unspecified)	none
CCOC(=O)C(Cc1ccc(O)cc1)NC(=O)CCc1c[nH]c2ccccc12 (stereo unspecified)	GSTO1 counter 38 | GSTO1 inh conf inactive
Oc1ccccc1-c1csc(-c2ccccc2)n1	none
COC(=O)CN1C(=O)S/C(=C/c2ccc(N3CCCCC3)o2)C1=O	none
COc1cc(CNc2ccc(N3CCCC3)cc2)cc(Cl)c1OC	GSTO1 counter 59.0 | GSTO1 inh conf 56.5
CCCCCCN1CCN(C2CN(Cc3cn(Cc4ccc(C)cc4)nn3)S(=O)(=O)C2)CC1 (stereo unspecified)	none (no result: PAD4 FP inh, Apaf1 inhib, GSTO1 counter)
Oc1ccc(/C=N/N=C/c2ccc(O)c(O)c2)cc1O	GSTO1 counter 39 | GSTO1 inh conf inactive
CCN(CC)c1ccc(/C=N/N(c2ccccc2)c2ccccc2)c(O)c1	none
O=C(O)c1cccnc1SC1CC(=O)N(c2ccccc2)C1=O (stereo unspecified)	none
O=C(COC(=O)c1ccc([N+](=O)[O-])s1)NC(=O)NCc1ccccc1	GSTO1 counter 51 | GSTO1 inh conf inactive
CCN(CC)CCNc1cc(C)nc2c1C(=O)C(=O)C=C2N1CCCCC1	GSTO1 counter 77 | GSTO1 inh conf 45
COc1ccc(N=Cc2c(O)ccc3ccccc23)cc1	none
COc1cc(/C=C2/S/C(=N/S(=O)(=O)c3ccccc3)NC2=O)c([N+](=O)[O-])cc1OC	PRMT1 FP inh 33, GSTO1 counter 41 | GSTO1 inh conf inactive
Cc1cc(O)c(Oc2cc(C)cc(O)c2O)c(O)c1	PRMT1 FP inh 37.6, GSTO1 counter 56.2 | GSTO1 inh conf inactive
Cc1ccc(-c2nc3ccccc3n2C(C(=O)NC(C)(C)C)C2CC2)cc1 (stereo unspecified)	none (no result: PAD4 FP inh, Apaf1 inhib, GSTO1 counter)
CC1=CC(C)(C)Nc2ccc(OC(=O)CN3C(=O)CCC3=O)cc21	GSTO1 counter 62 | GSTO1 inh conf inactive
Cc1cc(O)c(C(=O)Nc2cccc(Cl)c2)c(=O)n1C	none
COc1ccc(-n2ccnc(SCC(=O)NC3CCCC3)c2=O)cc1	none
COc1ccc2cc3c(N)c(C(=O)NCc4ccco4)sc3nc2c1	none
Oc1ccc(-c2csc(-c3cccnc3)n2)cc1O	GSTO1 counter 59 | GSTO1 inh conf inactive
O=C(CCl)NC1(C(F)(F)F)C(=O)Nc2c1c(=O)[nH]c(=O)n2-c1ccccc1 (stereo unspecified)	GSTO1 counter 67 | GSTO1 inh conf 71
CN(C)Cc1cc(O)c(CN(C)C)cc1O	Apaf1 inhib 65, GSTO1 counter 53 | GSTO1 inh conf inactive
CC(=O)NCCc1cnc[nH]1	GSTO1 counter 47 | GSTO1 inh conf inactive
O=C1CCCC2=C1C(c1ccc(O)c(O)c1)Nc1ccc3ccccc3c12 (stereo unspecified)	GSTO1 counter 67 | GSTO1 inh conf inactive
Nc1ccc(N)c(C(=O)O)c1	Apaf1 inhib 67, GSTO1 counter 57 (no result: TDP2 absorb, PRMT1 FP inh) | GSTO1 inh conf inactive
Nc1ccccc1SC1CC(=O)N(c2ccc3c(c2)OCCO3)C1=O (stereo unspecified)	none
O=C(CNC(=O)c1ccccc1)NCCc1ccc(O)c(O)c1	PRMT1 FP inh 25, GSTO1 counter 75 | GSTO1 inh conf inactive
Cc1nc(-c2ccc(O)c(O)c2)cs1	GSTO1 counter 42 | GSTO1 inh conf inactive
O=C(CCN1C(=O)/C(=C/c2ccccc2)SC1=S)NC1CCS(=O)(=O)C1 (stereo unspecified)	none
C=CCN1[C@@H](C)COc2cccc(F)c2S1(=O)=O	none (no result: PAD4 FP inh, Apaf1 inhib, GSTO1 counter)
O=C(COc1ccccc1)Nc1ccc(NC(=O)c2ccco2)cc1	none
CC(C)CC1Nc2ccc(C(=O)NCc3ccc4c(c3)OCO4)cc2NC1=O (stereo unspecified)	GSTO1 counter 45 (no result: TDP2 absorb, PRMT1 FP inh) | GSTO1 inh conf inactive
Cc1ccc(NC(=O)CC(N)=S)cc1	GSTO1 counter 56 | GSTO1 inh conf inactive
CN1C(=S)N2CCCN2C1c1ccccc1 (stereo unspecified)	none
COc1ccccc1CNc1ccc(N2CCCCC2)cc1	GSTO1 counter 50.8 (no result: TDP2 absorb, PRMT1 FP inh) | GSTO1 inh conf inactive
CCNC(=O)N1CCN(c2ccc(N3CCN(C(=O)NCC)[C@@H](C)C3)c(C)c2)[C@H](C)C1	none (no result: PAD4 FP inh, Apaf1 inhib, GSTO1 counter)
Cc1ccc(-n2c(SCC(=O)C(C)(C)C)nnc2-c2cccc(C)c2)cc1	none (no result: PAD4 FP inh, Apaf1 inhib, GSTO1 counter)
S=C(Nc1ccccc1)OCCN1CCCC12CCC(c1ccccc1)CC2 (stereo unspecified)	none (no result: PAD4 FP inh, Apaf1 inhib, GSTO1 counter)
CN1c2ccccc2N(C)C1(C)c1ccccc1	GSTO1 counter 49.5 (no result: Apaf1 inhib) | GSTO1 inh conf inactive
O=C1C(Cl)=C(NS(=O)(=O)c2ccc([N+](=O)[O-])cc2)C(=O)c2ccccc21	GSTO1 counter 100 | GSTO1 inh conf 88
CCOC(=O)C1CCCN(c2c(NCCN3CCCCC3CC)c(=O)c2=O)C1 (stereo unspecified)	GSTO1 counter 58 | GSTO1 inh conf inactive
ClCc1csc(-c2ccc(Cl)cc2)n1	GSTO1 counter 90.8 | GSTO1 inh conf 101.1 | GSTO1 ABPP inh inactive
C=CCNC(=O)c1ccc(N(Cc2ccc(Cl)cc2)S(C)(=O)=O)cc1	none
CCCCc1c(O)nc(SCC(=O)N2CCCCC2)n(-c2ccccc2C)c1=O	none
O=C1CC(N2CCN(c3ccc(Cl)cc3)CC2)C(=O)N1c1ccc(F)cc1 (stereo unspecified)	none
C[C@H]1[C@@H](NC(=O)C2CCOC2)CC[C@@]23CCCN2C(=O)CCC[C@@H]13 (stereo partly specified)	none (no result: PAD4 FP inh, Apaf1 inhib, GSTO1 counter)
